# Test results taken from ChEMBL document CHEMBL2375260, “Antifungal agents from Pseudallescheria boydii SNB-CN73 isolated from a Nasutitermes sp. termite” (J Nat Prod, 2013).
# Columns and labels:
# MCF7 [1] = assay: Cytotoxicity against human MCF7 cells assessed as inhibition of IGF1-induced cellular growth; type: functional, cell-based
# MCF7 [2] = assay: Cytotoxicity against human MCF7 cells assessed as inhibition of FBS-induced cellular growth; type: functional, cell-based
# Staphylococcus aureus = assay: Antibacterial activity against Staphylococcus aureus ATCC 29213 assessed as growth inhibition after 24 hrs by […]; type: functional; details: ATCC 29213, 24 h
# Trichophyton rubrum = assay: Antifungal activity against Trichophyton rubrum SNB-TR1 assessed as growth inhibition after 5 days by […]; type: functional; details: SNB-TR1, 120 h
# Aspergillus fumigatus = assay: Antifungal activity against Aspergillus fumigatus SNB-AF1 assessed as growth inhibition after 24 hrs by […]; type: functional; details: SNB-AF1, 24 h
# Candida parapsilosis = assay: Antifungal activity against Candida parapsilosis ATCC 22019 assessed as growth inhibition after 18 hrs by […]; type: functional; details: Lodderomyces parapsilosis, ATCC 22019, 18 h
# Candida albicans = assay: Antifungal activity against Candida albicans ATCC 10231 assessed as growth inhibition after 18 hrs by […]; type: functional; details: ATCC 10231, 18 h
# Escherichia coli = assay: Antibacterial activity against Escherichia coli ATCC 25922 assessed as growth inhibition after 24 hrs by […]; type: functional
# [3] = Selectivity index, ratio of IC50 for human MDA435 cells to MIC for Candida parapsilosis ATCC 22019; type: functional
# Outline: (§1)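 Selectivity index is calculated as SI = IC50/MIC. IC50 is the cytotoxicity measured in MDA435 cells (melanoma, previously described as mammary carcinoma). MIC is the EUCAST reference-protocol value for the given microbial strain.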
# [4] = Selectivity index, ratio of IC50 for human MDA435 cells to MIC for Staphylococcus aureus ATCC 29213; type: functional; outline: as §1
# [5] = Selectivity index, ratio of IC50 for human MDA435 cells to MIC for Trichophyton rubrum SNB-TR1; type: functional; outline: as §1
# [6] = Selectivity index, ratio of IC50 for human MDA435 cells to MIC for Escherichia coli ATCC 25922; type: functional; outline: as §1
# [7] = Selectivity index, ratio of IC50 for human MDA435 cells to MIC for Candida albicans ATCC 10231; type: functional; outline: as §1
# [8] = Cytotoxicity against human MDA435 cells assessed as growth inhibition; type: functional, cell-based; details: MDA-MB-435
# KB = assay: Cytotoxicity against human KB cells assessed as growth inhibition; type: functional, cell-based
# [9] = Selectivity index, ratio of IC50 for human MDA435 cells to MIC for Aspergillus fumigatus SNB-AF1; type: functional; outline: as §1
compound,measurement,setting,value
CC[C@@H](C)C[C@@H](C)/C=C/CC[C@@H](O)[C@H](Cc1ccc(O)cc1)NC [TYROSCHERIN 8],IC50,MCF7 [1],0.03 µM
same,IC50,MCF7 [2],6.2 µM
Cc1onc(-c2ccccc2)c1C(=O)N[C@@H]1C(=O)N2[C@@H]1SC(C)(C)[C@@H]2C(=O)O [OXACILLIN],MIC,Staphylococcus aureus,0.5 µg/mL
CCC(C)n1ncn(-c2ccc(N3CCN(c4ccc(OCC5COC(Cn6cncn6)(c6ccc(Cl)cc6Cl)O5)cc4)CC3)cc2)c1=O (stereo unspecified) [ITRACONAZOLE],MIC,Trichophyton rubrum,0.25 µg/mL
same,MIC,Aspergillus fumigatus,0.5 µg/mL
OC(Cn1cncn1)(Cn1cncn1)c1ccc(F)cc1F [FLUCONAZOLE],MIC,Candida parapsilosis,4 µg/mL
same,MIC,Candida albicans,4 µg/mL
GENTAMICIN,MIC,Escherichia coli,8 µg/mL
CC[C@@H](C)C[C@@H](C)/C=C/CC[C@@H](O)[C@H](Cc1ccc(O)cc1)NC.O=CO [TYROSCHERIN FORMATE],MIC,Candida parapsilosis,16 µg/mL
same,MIC,Candida albicans,2 µg/mL
same,Selectivity Index,[3],1.3
same,MIC,"Escherichia coli; ATCC 25922, 24 h",16 µg/mL
same,Selectivity Index,[4],2.5
same,MIC,Staphylococcus aureus,8 µg/mL
same,Selectivity Index,[5],10
same,Selectivity Index,[6],1.3
same,Selectivity Index,[7],10
same,IC50,[8],20 µg/mL
same,IC50,KB,8.6 µg/mL
same,MIC,Trichophyton rubrum,2 µg/mL
same,Selectivity Index,[9],1.3
same,MIC,Aspergillus fumigatus,16 µg/mL
CC[C@@H](C)C[C@@H](C)/C=C/CC[C@@H](O)[C@H](Cc1ccc(O)cc1)N(C)C.O=CO,MIC,Candida parapsilosis,32 µg/mL
same,MIC,Candida albicans,4 µg/mL
same,Selectivity Index,[3],0.8
same,MIC,"Escherichia coli; ATCC 25922, 24 h",32 µg/mL
same,Selectivity Index,[4],1.5
same,MIC,Staphylococcus aureus,16 µg/mL
same,Selectivity Index,[5],6.1
same,Selectivity Index,[6],0.8
same,Selectivity Index,[7],6.1
same,IC50,[8],24.3 µg/mL
same,IC50,KB,16 µg/mL
same,MIC,Trichophyton rubrum,4 µg/mL
same,Selectivity Index,[9],0.8
same,MIC,Aspergillus fumigatus,32 µg/mL
